From ChEMBL document CHEMBL1926565, “Synthesis, antiproliferative activities and telomerase inhibition evaluation of novel asymmetrical 1,2-disubstituted amidoanthraquinone derivatives” (Eur J Med Chem, 2012) come the findings set out here.

The source made the active and inactive calls. No cut-off for these calls is given here.

Assay [1] in a line: Growth of human H1299 cells at 100 uM 48 hrs by MTT assay. The note with it: NCI-H1299, 48 h. In general terms: Tetrazolium dyes change colour on reduction, which living cells bring about.
For a further assay, the system named is PC-3. The experiment in a line: Cytotoxicity against human PC3 cells after 48 hrs by SRB assay. It counts as functional, cell-based. The note with it: PC-3, 48 h. A digest of the protocol: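 PC-3 cells grown in RPMI1640 with 10% FBS at 37 °C, 5% CO₂. Seeded in medium with 5% FBS; after 24 h, one plate fixed with 10% TCA as T₀. Compound or 0.1% DMSO vehicle added for 48 h, then TCA fixation and 0.4% SRB in 1% acetic acid. Dye solubilized in 10 mM Trizma base, absorbance read at 515 nm. IC50 is the concentration giving 50% reduction of the protein gain in controls.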
For orientation: Sulforhodamine B stains cellular protein and so reports cell mass.

In assay [2] the target is Telomerase reverse transcriptase (Homo sapiens) (UniProt O14746). Briefly: Residual activity of human TERT in H1299 cells at 10 uM after 24 hrs by SEAP reporter gene assay. (In general: Reporter assays use an easily measured gene product as a stand-in for the process of interest.)
Telomerase reverse transcriptase (Homo sapiens), sequence (O14746 whole entry): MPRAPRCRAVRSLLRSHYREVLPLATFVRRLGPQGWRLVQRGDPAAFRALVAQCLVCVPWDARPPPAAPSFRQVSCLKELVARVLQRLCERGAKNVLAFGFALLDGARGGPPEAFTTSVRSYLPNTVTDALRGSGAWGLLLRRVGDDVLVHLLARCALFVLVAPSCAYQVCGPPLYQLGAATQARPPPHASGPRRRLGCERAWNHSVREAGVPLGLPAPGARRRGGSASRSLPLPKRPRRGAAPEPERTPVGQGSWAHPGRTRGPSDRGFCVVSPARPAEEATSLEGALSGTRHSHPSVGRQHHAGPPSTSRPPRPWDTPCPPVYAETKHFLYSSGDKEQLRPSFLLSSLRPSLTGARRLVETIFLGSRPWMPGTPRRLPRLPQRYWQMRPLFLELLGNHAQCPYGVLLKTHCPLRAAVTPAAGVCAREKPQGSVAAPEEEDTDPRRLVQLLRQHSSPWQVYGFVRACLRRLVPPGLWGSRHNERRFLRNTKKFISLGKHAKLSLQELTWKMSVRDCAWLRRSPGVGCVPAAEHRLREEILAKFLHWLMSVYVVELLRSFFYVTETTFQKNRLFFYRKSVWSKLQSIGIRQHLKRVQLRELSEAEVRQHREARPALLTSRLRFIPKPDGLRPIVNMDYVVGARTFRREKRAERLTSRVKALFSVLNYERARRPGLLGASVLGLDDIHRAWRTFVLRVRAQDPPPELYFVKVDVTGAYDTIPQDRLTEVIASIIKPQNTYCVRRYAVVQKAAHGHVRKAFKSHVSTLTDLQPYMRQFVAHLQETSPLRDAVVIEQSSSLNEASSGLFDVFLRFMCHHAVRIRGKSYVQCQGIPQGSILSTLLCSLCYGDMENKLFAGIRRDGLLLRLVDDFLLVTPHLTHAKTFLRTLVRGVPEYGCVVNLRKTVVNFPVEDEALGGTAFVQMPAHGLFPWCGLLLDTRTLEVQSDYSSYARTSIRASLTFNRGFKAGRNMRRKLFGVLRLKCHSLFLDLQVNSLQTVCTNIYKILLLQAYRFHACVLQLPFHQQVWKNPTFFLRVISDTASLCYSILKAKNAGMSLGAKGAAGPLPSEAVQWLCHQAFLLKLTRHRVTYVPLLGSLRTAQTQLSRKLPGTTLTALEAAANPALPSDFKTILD
The nature of assay [3]: Growth of human H1299 cells at 1 uM after 48 hrs by MTT assay. The note with it: NCI-H1299, 48 h.
For assay [4], the target named is Telomerase reverse transcriptase (Homo sapiens) (UniProt O14746). The experiment in a line: Residual activity of human TERT in H1299 cells at 1 uM after 24 hrs by SEAP reporter gene assay.
Assay [5] has the same target. Briefly: Inhibition of telomerase activity in human H1299 cell free extract at 10 uM by modified TRAP assay. A digest of the protocol: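 TRAP assay using total cell lysate from H1299 lung cancer cells as the telomerase source, with protein measured against BSA standards. Compounds tested at 10 µM. Controls were lysate without inhibitor (positive) and RNase A-treated extract without inhibitor (negative).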

The target is the same in assay [6]. The experiment in a line: Residual activity of human TERT in H1299 cells at 100 uM after 24 hrs by SEAP reporter gene assay.
The nature of assay [7]: Growth of human H1299 cells at 10 uM after 48 hrs by MTT assay. The note with it: NCI-H1299, 48 h.

In general, IC50 refers to the concentration that gives 50% inhibition. Read a high IC50 as a need for much substance. The residual activity is the signal under treatment as a percentage of the control signal. Regarding `O=C(CCl)Nc1ccc2c(c1NC(=O)c1cccc(F)c1)C(=O)c1ccccc1C2=O`, the growth, % of control at 100 µM in assay [1] worked out at 1%. Besides, the IC50 in the assay with PC-3 amounted to 3.48 µM. Also, the results for the residual activity in assay [2], in assay [4] and in assay [6] were 1%, 26% and 0%, respectively. Besides, in assay [3], the growth, % of control at 1 µM came to 18%. Besides, the inhibition entry in assay [5] was “inactive”. The compound also displayed a growth, % of control at 10 µM in assay [7] of 8%.

On to `Cc1ccccc1C(=O)Nc1c(NC(=O)CCl)ccc2c1C(=O)c1ccccc1C2=O`, for which the growth, % of control at 100 µM in assay [1] was determined as 0%. Besides, in the assay with PC-3, half-maximal inhibition (IC50) was put at 3.67 µM. The residual activity in assay [2] came out at 0%; in assay [4] it was 98%; in assay [6], 0%. The compound also gave a growth, % of control at 1 µM in assay [3] of 73%. Besides, in assay [5], the inhibition result was “inactive”. The compound further had a growth, % of control at 10 µM in assay [7] of 0%.

As for `Cc1ccc(C(=O)Nc2c(NC(=O)CN3CCN(CCO)CC3)ccc3c2C(=O)c2ccccc2C3=O)cc1`, in assay [1], the growth, % of control at 100 µM was found to be 0%. Also, in the assay on PC-3, it took 2.07 µM to reach half-maximal inhibition (IC50). The residual activity in assay [2] is 8%; in assay [4], 76%; in assay [6], 0%. Also, the growth, % of control at 1 µM in assay [3] worked out at 71%. Further, in assay [5], the inhibition result is “inactive”. The compound further registered a growth, % of control at 10 µM in assay [7] of 44%.

`Cc1cccc(C(=O)Nc2c(NC(=O)CCl)ccc3c2C(=O)c2ccccc2C3=O)c1` came in with a growth, % of control at 100 µM in assay [1] of 0%. The compound further gave an IC50 in the assay on PC-3 of 3.79 µM. The residual activity is 0% in assay [2], 116% in assay [4] and 0% in assay [6]. In addition, the growth, % of control at 1 µM in assay [3] worked out at 72%. For the same compound, in assay [5], the inhibition entry was “inactive”. For the same compound, the growth, % of control at 10 µM in assay [7] was determined as 0%.

Take `Cc1ccc(C(=O)Nc2c(NC(=O)CN3CCSCC3)ccc3c2C(=O)c2ccccc2C3=O)cc1`: the growth, % of control at 100 µM in assay [1] stood at 20%. It took 19.1 µM to reach half-maximal inhibition in the assay on PC-3 (IC50). Also, the residual activity in assay [2] worked out at 72%; in assay [4] it was 88%; in assay [6], 12%. Further, the growth, % of control at 1 µM in assay [3] worked out at 85%. In assay [5], the inhibition entry was “inactive”. The compound further displayed a growth, % of control at 10 µM in assay [7] of 69%.

As for `O=C1c2c(O)ccc(O)c2C(=O)c2c(NCCNCCO)ccc(NCCNCCO)c21` [MITOXANTRONE], half-maximal inhibition with PC-3 (IC50) required 0.29 µM.

Take `Nc1c(NC(=O)CCl)ccc2c1C(=O)c1ccccc1C2=O`: the growth, % of control at 100 µM in assay [1] was 0%. In the assay on PC-3, this compound yielded an IC50 of 1.65 µM. Further, the residual activity is 13% in assay [2], 15% in assay [4] and 13% in assay [6]. The growth, % of control at 1 µM in assay [3] was 8%. The inhibition result in assay [5] is “inactive”. For the same compound, in assay [7], the growth, % of control at 10 µM amounted to 0%.

In assay [1], `O=C(CCl)Nc1ccc2c(c1NC(=O)c1ccccc1F)C(=O)c1ccccc1C2=O` gave a growth, % of control at 100 µM of 0%. In addition, the IC50 with PC-3 was over 20 µM. In addition, the figures for the residual activity in assay [2], in assay [4] and in assay [6] were 5%, 105% and 2%, respectively. Also, the growth, % of control at 1 µM in assay [3] came to 78%. Further, in assay [5], the inhibition result is “inactive”. In assay [7], this compound registered a growth, % of control at 10 µM of 2%.

Compound `O=C(CCl)Nc1ccc2c(c1NC(=O)CCCl)C(=O)c1ccccc1C2=O` came in with a growth, % of control at 100 µM in assay [1] of 19%. For the same compound, the concentration for half-maximal inhibition (IC50) in the assay with PC-3 was found to be 1.23 µM. For the same compound, the residual activity in assay [2] is 92%; in assay [4], 113%; in assay [6], 15%. In assay [3], this compound had a growth, % of control at 1 µM of 103%. Besides, in assay [5], the inhibition result was “inactive”. Also, the growth, % of control at 10 µM in assay [7] came out at 79%.

Compound `Cc1ccc(C(=O)Nc2c(NC(=O)CN(C)CCc3ccccn3)ccc3c2C(=O)c2ccccc2C3=O)cc1` displayed a growth, % of control at 100 µM in assay [1] of 1%. It took 6.68 µM to reach half-maximal inhibition in the assay with PC-3 (IC50). Further, the residual activity in assay [2] turned out to be 11%; in assay [4] it was 94%; in assay [6], 22%. For the same compound, the growth, % of control at 1 µM in assay [3] was found to be 90%. The inhibition result in assay [5] is “inactive”. Besides, the growth, % of control at 10 µM in assay [7] is 46%.

`O=C(CCl)Nc1ccc2c(c1NC(=O)c1ccno1)C(=O)c1ccccc1C2=O`: the growth, % of control at 100 µM in assay [1] worked out at 0%. The IC50 in the assay with PC-3 stood at 3.78 µM. Besides, the residual activity in assay [2] is 4%; in assay [4] it was 92%; in assay [6], 1%. This compound also registered a growth, % of control at 1 µM in assay [3] of 105%. Besides, the inhibition entry in assay [5] is “inactive”. In assay [7], this compound gave a growth, % of control at 10 µM of 3%.

As to `Cc1ccc(C(=O)Nc2c(NC(=O)CN3CCN(c4ccccc4)CC3)ccc3c2C(=O)c2ccccc2C3=O)cc1`, the growth, % of control at 100 µM in assay [1] came out at 23%. The compound further returned an IC50 with PC-3 of over 20 µM. In addition, the residual activity worked out at 88% in assay [2], 93% in assay [4] and 15% in assay [6]. The growth, % of control at 1 µM in assay [3] amounted to 80%. Further, the inhibition result in assay [5] is “inactive”. Also, the growth, % of control at 10 µM in assay [7] amounted to 76%.

On to `O=C(CCl)Nc1ccc2c(c1NC(=O)Cc1ccc(F)cc1)C(=O)c1ccccc1C2=O`, for which the growth, % of control at 100 µM in assay [1] was found to be 6%. The compound also gave a half-inhibitory concentration (IC50) in the assay on PC-3 of over 20 µM. Further, the residual activity in assay [2] stood at 8%; in assay [4], 93%; in assay [6], 1%. Also, the growth, % of control at 1 µM in assay [3] is 88%. Also, in assay [5], the inhibition result was “inactive”. In addition, the growth, % of control at 10 µM in assay [7] was 7%.

On to `Cc1ccc(C(=O)Nc2c(NC(=O)CN(C)CC3OCCO3)ccc3c2C(=O)c2ccccc2C3=O)cc1`, for which the growth, % of control at 100 µM in assay [1] is 3%. Further, in the assay on PC-3, the half-inhibitory concentration (IC50) is 1.46 µM. Also, the values for the residual activity in assay [2], in assay [4] and in assay [6] were 76%, 100% and 10%, respectively. This compound also came in with a growth, % of control at 1 µM in assay [3] of 104%. The inhibition entry in assay [5] was “inactive”. In addition, in assay [7], the growth, % of control at 10 µM was 88%.

Regarding `O=C(CCl)Nc1ccc2c(c1NC(=O)c1ccccc1Cl)C(=O)c1ccccc1C2=O`, the growth, % of control at 100 µM in assay [1] came to 0%. The IC50 in the assay with PC-3 stood at 3.09 µM. For the same compound, the residual activity in assay [2] came out at 5%; in assay [4], 81%; in assay [6], 1%. The growth, % of control at 1 µM in assay [3] amounted to 101%. Besides, the inhibition entry in assay [5] was “inactive”. The growth, % of control at 10 µM in assay [7] was 6%.

`O=C(CCl)Nc1ccc2c(c1NC(=O)c1ccc(C(F)(F)F)cc1)C(=O)c1ccccc1C2=O`: in assay [1], the growth, % of control at 100 µM amounted to 0%. The compound further yielded an IC50 with PC-3 of 6.67 µM. The results for the residual activity in assay [2], in assay [4] and in assay [6] were 8%, 85% and 6%, respectively. The growth, % of control at 1 µM in assay [3] is 86%. Further, the inhibition entry in assay [5] is “inactive”. In assay [7], this compound gave a growth, % of control at 10 µM of 6%.

In turn, `COc1cccc2c1C(=O)c1c(O)c3c(c(O)c1C2=O)C[C@@](O)(C(=O)CO)C[C@@H]3O[C@H]1C[C@H](N)[C@H](O)[C@H](C)O1` [DOXORUBICIN] gave an IC50 with PC-3 of 0.25 µM.
